Measured values reported in ChEMBL document CHEMBL1156296, “Development of novel, highly potent inhibitors of V-RAF murine sarcoma viral oncogene homologue B1 (BRAF): increasing cellular potency through optimization of a distal heteroaromatic group” (J Med Chem, 2010).

What was measured:
[1] = Growth inhibition of human WM266.4 cells expressing BRAF V600E mutant after 5 days by SRB assay; type: functional; conditions: WM 266-4, 120 h
[2] = biological target: T1, Serine/threonine-protein kinase B-raf (Homo sapiens, UniProt P15056, V600E); test: Inhibition of BRAF V600E mutant ERK phosphorylation in human WM266.4 cells; type: cell-based
T1 sequence (P15056 2-766 V600E limits assumed): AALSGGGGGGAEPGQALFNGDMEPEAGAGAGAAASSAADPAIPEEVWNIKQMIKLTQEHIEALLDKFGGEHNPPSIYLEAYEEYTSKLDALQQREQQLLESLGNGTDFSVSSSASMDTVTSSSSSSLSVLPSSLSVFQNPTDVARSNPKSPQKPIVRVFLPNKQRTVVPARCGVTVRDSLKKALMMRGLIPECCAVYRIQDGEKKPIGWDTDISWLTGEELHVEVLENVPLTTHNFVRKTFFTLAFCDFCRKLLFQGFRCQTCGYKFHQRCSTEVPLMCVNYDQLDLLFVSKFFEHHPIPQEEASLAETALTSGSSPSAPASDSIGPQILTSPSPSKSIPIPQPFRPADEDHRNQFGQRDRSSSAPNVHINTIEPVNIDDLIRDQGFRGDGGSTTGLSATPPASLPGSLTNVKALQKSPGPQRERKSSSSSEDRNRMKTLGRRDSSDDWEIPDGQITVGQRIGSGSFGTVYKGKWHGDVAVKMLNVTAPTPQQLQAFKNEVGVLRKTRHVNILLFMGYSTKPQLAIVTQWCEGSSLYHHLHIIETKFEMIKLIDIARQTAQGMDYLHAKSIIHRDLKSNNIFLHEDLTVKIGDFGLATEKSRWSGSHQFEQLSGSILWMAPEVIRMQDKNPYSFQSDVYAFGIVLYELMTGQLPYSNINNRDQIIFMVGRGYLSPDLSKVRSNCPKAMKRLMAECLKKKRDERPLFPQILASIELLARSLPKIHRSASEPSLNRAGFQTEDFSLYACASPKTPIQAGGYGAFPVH
Method in brief: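 WM266.4 melanoma cells, which carry mutant V600E BRAF, exposed to inhibitor for 6 h. ERK phosphorylation (pERK) measured and IC50 derived. Run in triplicate, with a few compounds measured once.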

[3] = biological target: T1, Serine/threonine-protein kinase B-raf; test: Inhibition of human BRAF V600E mutant expressed in baculovirus system
Method in brief: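 Isolated purified V600E BRAF kinase with a 45 min incubation. Enzyme inhibition measured and IC50 derived. Run in triplicate, with one compound measured once.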

[4] = Half life in BALB/cAnNCrl mouse at 10 mg/kg, po; type: ADME, organism-based; design: dose 10 mg/kg, route oral; conditions: in vivo
Method in brief: (§1)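 Female BALB/cAnNCrl mice, at least 6 weeks old, dosed once by oral gavage at 10 mL/kg in DMSO/water 1:19 v/v. Blood was taken at six or eight time points from 15 min to 18 or 24 h, three mice per time point, by terminal cardiac puncture under halothane or isoflurane into heparinized syringes. Plasma was snap frozen and stored at -70 °C.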

[5] = Cmax in BALB/cAnNCrl mouse at 10 mg/kg, po; type: ADME, organism-based; design: dose 10 mg/kg, route oral; conditions: in vivo; method in brief: as §1
[6] = Tmax in BALB/cAnNCrl mouse at 10 mg/kg, po; type: ADME, organism-based; design: dose 10 mg/kg, route oral; conditions: in vivo; method in brief: as §1
[7] = Oral bioavailability in BALB/cAnNCrl mouse at 10 mg/kg; type: ADME, organism-based; conditions: in vivo
Method in brief: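 Female BALB/cAnNCrl mice, at least 6 weeks old. The oral arm was gavage at 10 mL/kg in DMSO/water 1:19. The iv arm was 2 mg/kg (~4 μmol/kg) at 10 mL/kg in DMSO/Tween-20/water 10:1:89, sampled at seven or eight points from 5 min to 18 or 24 h. Three mice per time point, terminal cardiac blood, plasma.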

SMILES	GI50 [1]	IC50 [2]	IC50 [3]	half-life [4]	Cmax [5]	Tmax [6]	bioavailability [7]
CC(C)(C)c1cc(NC(=O)Nc2ccc(Oc3ccnc4[nH]c(=O)[nH]c34)cc2)n(-c2ccc(F)cc2)n1	540 nM	411 nM	124 nM	–	–	–	–
Cn1c(=O)[nH]c2nccc(Oc3ccc(NC(=O)Nc4cc(C(C)(C)C)nn4-c4cccnc4)cc3)c21	590 nM	830 nM	390 nM	–	–	–	–
CCCn1nc(C(C)(C)C)cc1NC(=O)Nc1ccc(Oc2ccnc3[nH]c(=O)[nH]c23)cc1	9500 nM	10800 nM	83 nM	–	–	–	–
CC(C)(C)c1cc(NC(=O)Nc2ccc(Oc3ccnc4[nH]c(=O)[nH]c34)cc2)n(C(C)(C)C)n1	26000 nM	33000 nM	1190 nM	–	–	–	–
CC(C)(C)c1csc(NC(=O)Nc2ccc(Oc3ccnc4[nH]c(=O)[nH]c34)cc2)n1	10400 nM	–	7800 nM	–	–	–	–
O=C(Nc1ccc(Oc2ccnc3[nH]c(=O)[nH]c23)cc1)Nc1nnc(C2CCCO2)s1 (stereo not drawn)	48900 nM	58000 nM	170 nM	–	–	–	–
CC(C)(C)c1cc(NC(=O)Nc2ccc(Oc3ccnc4[nH]c(=O)[nH]c34)cc2)n(-c2ccccn2)n1	3400 nM	6400 nM	210 nM	–	–	–	–
CC(C)(C)c1cc(NC(=O)Nc2ccc(Oc3ccnc4[nH]c(=O)[nH]c34)cc2)n(-c2ccc(F)cc2F)n1	1230 nM	1190 nM	104 nM	–	–	–	–
Cn1nc(C(C)(C)C)cc1NC(=O)Nc1ccc(Oc2ccnc3[nH]c(=O)[nH]c23)cc1	12900 nM	28000 nM	33 nM	–	–	–	–
CC(C)(C)c1cc(NC(=O)Nc2ccc(Oc3ccnc4[nH]c(=O)[nH]c34)c3ccccc23)n(-c2ccc(F)cc2)n1	20 nM	203 nM	240 nM	–	–	–	–
CC(C)(C)c1cc(NC(=O)Nc2ccc(Sc3ccnc4[nH]c(=O)[nH]c34)cc2)n(-c2ccccc2)n1	12 nM	70 nM	215 nM	–	–	–	–
Cc1ccc(-n2nc(C(C)(C)C)cc2NC(=O)Nc2ccc(Sc3ccnc4[nH]c(=O)[nH]c34)cc2)cc1	259 nM	234 nM	2200 nM	–	–	–	–
CC(C)(C)c1cc(NC(=O)Nc2ccc(Oc3ccnc4[nH]c(=O)[nH]c34)cc2)n(Cc2ccccc2)n1	10100 nM	13400 nM	147 nM	–	–	–	–
Cc1ccc(-n2nc(C(C)(C)C)cc2NC(=O)Nc2ccc(Oc3ccnc4[nH]c(=O)[nH]c34)c3ccccc23)cc1	31 nM	14 nM	670 nM	–	–	–	–
Cn1c(=O)[nH]c2nccc(Oc3ccc(NC(=O)Nc4cc(C(C)(C)C)nn4-c4ccc(F)cc4)c4ccccc34)c21	47 nM	35 nM	313 nM	–	–	–	–
Cn1c(=O)[nH]c2nccc(Oc3ccc(NC(=O)Nc4cc(C(C)(C)C)nn4-c4cccnc4)c4ccccc34)c21	69 nM	100 nM	790 nM	48 min	4.21 µM	30 min	5%
Cn1c(=O)[nH]c2c(Oc3ccc(NC(=O)Nc4cc(C(C)(C)C)nn4-c4ccccc4)c4ccccc34)ccnc21	167 nM	27 nM	6900 nM	–	–	–	–
Cc1ccc(-n2nc(C(C)(C)C)cc2NC(=O)Nc2ccc(Oc3ccnc4c3[nH]c(=O)n4C)c3ccccc23)cc1	1090 nM	70 nM	6300 nM	–	–	–	–
Cn1nc(C(C)(C)C)cc1NC(=O)Nc1ccc(Oc2ccnc3c2[nH]c(=O)n3C)c2ccccc12	470 nM	470 nM	197 nM	–	–	–	–

SMILES	GI50 [1]	IC50 [2]	IC50 [3]	half-life [4]	Cmax [5]	Tmax [6]	bioavailability [7]
Cc1ccc(-n2nc(C(C)(C)C)cc2NC(=O)Nc2ccc(Oc3ccnc4c3[nH]c(=O)n4C)cc2)cc1	27 nM	54 nM	1190 nM	204 min	22.7 µM	60 min	30%
Cc1ccc(-n2nc(C(C)(C)C)cc2NC(=O)Nc2ccc(Oc3ccnc4c3n(C)c(=O)n4C)cc2)cc1	210 nM	190 nM	1800 nM	–	–	–	–
Cn1nc(C(C)(C)C)cc1NC(=O)Nc1ccc(Oc2ccnc3[nH]c(=O)[nH]c23)c2ccccc12	670 nM	2300 nM	11 nM	–	–	–	–
Cc1ccc(-n2nc(C(C)(C)C)cc2NC(=O)Nc2ccc(Oc3ccnc4c3[nH]c(=O)n4C)cc2F)cn1	240 nM	62 nM	530 nM	756 min	18 µM	15 min	17%
Cn1c(=O)n(C)c2c(Oc3ccc(NC(=O)Nc4cc(C(C)(C)C)nn4-c4ccccc4)c(F)c3)ccnc21	33 nM	122 nM	1090 nM	126 min	4.44 µM	30 min	59%
CC(C)(C)c1cc(NC(=O)Nc2ccc(Oc3ccnc4[nH]c(=O)[nH]c34)cc2)n(-c2ccc(Cl)cc2)n1	530 nM	350 nM	140 nM	–	–	–	–
Cc1cc(NC(=O)Nc2ccc(Oc3ccnc4[nH]c(=O)[nH]c34)cc2)n(-c2ccc(Cl)cc2)n1	21000 nM	70000 nM	290 nM	–	–	–	–
CC(C)c1cc(NC(=O)Nc2ccc(Oc3ccnc4[nH]c(=O)[nH]c34)cc2)n(-c2ccccc2)n1	1170 nM	1970 nM	42 nM	–	–	–	–
Cc1ccc(-n2nc(C(C)(C)C)cc2NC(=O)Nc2ccc(Oc3ccnc4c3n(C)c(=O)n4C)cc2F)cc1	320 nM	52 nM	1130 nM	564 min	8.12 µM	30 min	31%
CSc1cc(Oc2ccnc3[nH]c(=O)[nH]c23)ccc1NC(=O)Nc1cc(C(C)(C)C)nn1-c1ccc(C)cc1	16 nM	56 nM	76 nM	–	–	–	–
Cn1nc(C(C)(C)C)cc1NC(=O)Nc1ccc(Oc2ccnc3c2[nH]c(=O)n3C)cc1	1920 nM	2900 nM	258 nM	–	–	–	–
Cn1c(=O)[nH]c2c(Oc3ccc(NC(=O)Nc4cc(C(C)(C)C)nn4-c4ccccc4)cc3)ccnc21	61 nM	130 nM	880 nM	–	–	–	–
Cc1ccc(-n2nc(C(F)(F)F)cc2NC(=O)Nc2ccc(Oc3ccnc4[nH]c(=O)n(C)c34)cc2)cc1	1890 nM	3200 nM	176 nM	–	–	–	–
Cn1c(=O)[nH]c2nccc(Oc3ccc(NC(=O)Nc4cc(C5CC5)nn4-c4ccccc4)cc3)c21	3700 nM	18200 nM	143 nM	–	–	–	–
Cn1c(=O)[nH]c2nccc(Oc3ccc(NC(=O)Nc4cc(C(C)(C)C)nn4-c4ccccc4)cc3)c21	145 nM	164 nM	215 nM	–	–	–	–
Cn1nc(C(C)(C)C)cc1NC(=O)Nc1ccc(Oc2ccnc3[nH]c(=O)n(C)c23)cc1	4200 nM	14100 nM	84 nM	–	–	–	–
Cn1c(=O)[nH]c2nccc(Oc3ccc(NC(=O)Nc4cc(C(C)(C)C)nn4-c4ccc(F)cc4)cc3)c21	497 nM	1360 nM	135 nM	–	–	–	–
CC(C)(C)c1cc(NC(=O)Nc2ccc(Oc3ccnc4[nH]c(=O)[nH]c34)c3ccccc23)n(-c2ccccc2)n1	34 nM	35 nM	510 nM	–	–	–	–
Cn1nc(C(C)(C)C)cc1NC(=O)Nc1ccc(Oc2ccnc3[nH]c(=O)n(C)c23)c2ccccc12	161 nM	383 nM	99 nM	–	–	–	–
